CHO parental Ca: counter-screen: ATP calcium response change in parental CHO cells. parental CHO-K1, ATP-induced calcium, Fluo-8 fluorescence. inhibition, % at 5.6 µM. 0.63% of 330,000 active;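 active = inhibition above that plate's mean sample inhibition plus 3 SD, cut at about 26% in these data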;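 also: 0% = ATP-challenged DMSO wells and 100% = DMSO wells without ATP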
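Measured by: calcium-sensitive Fluo-8 fluorescence / Test system: CHO parental line / Controls: ATP-challenged DMSO wells low, unchallenged DMSO wells high / Measure: % inhibition / Compound: single nominal dose of 5.6 µM per compound / Replicates: single well per compound, no replicates / Reagent: ATP as calcium-mobilizing challenge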
MPTP block: permeability transition pore inhibition. isolated mouse mitochondria, Ca2+ swelling absorbance, 30 min. inhibition, % at 10 µM. 1.4% of 360,000 active;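 active = inhibition of 50% or more, scaled per plate between neutral and stimulator controls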;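 also: 0% = DMSO wells given calcium and 100% = 1 mM EGTA wells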
GPR7 antagonist: blocks human GPR7 receptor signaling. P48145. GPR7-expressing cells, fluorescence antagonist assay. inhibition, % at 4.4 µM. 1.1% of 290,000 active. AID 1861; in the data active = inhibition above about 16%, passing the limit was not always enough;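 also: cells stimulated with the agonist NPW; 0% = agonist with vehicle and 100% = vehicle without agonist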
OX1R antag-1: human HCRTR1 antagonism; O43613; CHO/OX1R cells, Fluo-8 calcium fluorescence, orexin A; inhibition, % at 5 µM; 0.43% of 330,000 active;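 active = inhibition above its plate's threshold, mean inhibition of all tested compounds on the plate plus 3 SD, cut at about 37% in these data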;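 also: 0% = orexin A challenge wells and 100% = SB-334867-A antagonist wells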
Target sequence (O43613 whole entry, looked up): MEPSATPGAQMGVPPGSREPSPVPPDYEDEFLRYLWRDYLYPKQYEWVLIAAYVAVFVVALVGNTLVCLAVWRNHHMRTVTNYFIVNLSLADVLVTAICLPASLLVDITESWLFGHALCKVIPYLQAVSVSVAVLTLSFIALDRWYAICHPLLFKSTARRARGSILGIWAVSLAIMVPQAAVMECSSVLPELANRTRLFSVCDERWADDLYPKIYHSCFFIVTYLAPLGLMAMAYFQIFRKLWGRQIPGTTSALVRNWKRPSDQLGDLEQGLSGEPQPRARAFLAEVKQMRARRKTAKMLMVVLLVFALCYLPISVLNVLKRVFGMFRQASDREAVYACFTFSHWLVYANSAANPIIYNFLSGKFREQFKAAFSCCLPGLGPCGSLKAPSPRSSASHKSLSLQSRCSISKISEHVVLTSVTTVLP
OX1R antag-2: OX1R (human) antagonism. O43613. 1.8% of 330,000 active. OX1R-expressing cells, FRET antagonist read-out. AID 485270. inhibition, % at 6.6 µM; in the data active = inhibition mostly above about 38%, no sharp cut-off; inactive = mostly below about 40%;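 also: 0% = agonist challenge alone and 100% = reference antagonist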
OX1R HTRF conf: confirmation of human orexin 1 receptor antagonists, HTRF format. 49% of 1,800 active. shares compounds with OX1R antag-2. OX1R-expressing cells, HTRF antagonist assay. AID 492964. inhibition, % at 6.6 µM; in the data active = inhibition above about 55%;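 also: CHO cells expressing OX1R stimulated with orexin A at about EC80; 0% = agonist challenge alone and 100% = reference antagonist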
CHO-K1 HTRF: counter-screen for OX1R antagonists: effect in parental CHO-K1 cells. shares compounds with OX1R antag-2. HTRF counterscreen. inhibition, % at 6.6 µM. 48% of 1,800 active. AID 493232; in the data active = inhibition above about 17%;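 also: 0% = agonist challenge with vehicle and 100% = vehicle alone without agonist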
* hit, by the source's call; . = no result shown. Most compounds without a hit are left out; they make up all but 3.8% or so of the library.

SMILES | CHO parental Ca | MPTP block | GPR7 antagonist | OX1R antag-1 | OX1R antag-2 | OX1R HTRF conf | CHO-K1 HTRF
Cc1nc(C)n(C(C)CNC(=O)c2cccc(Br)c2)n1 (configuration not stated) | . | 1 | -23 | . | . | . | .
COc1ccccc1NC(=O)c1ccc(S(=O)(=O)N2CCCC(C)C2)cc1 (configuration not stated) | -25 | 0 | 0 | -16 | 17 | . | .
NC(=O)[C@@H]1CCCCNc2c(F)cc([N+](=O)[O-])cc2C(=O)N[C@@H](CC(=O)O)C(=O)N[C@@H](CCC(=O)O)C(=O)N1 | 11 | 1 | -5 | -14 | 110* | 34 | 33*
Cc1ccccc1NC(=S)NCc1ccco1 | -8 | 0 | -3 | -7 | -3 | . | .
COCCCNC(=O)c1cc2c(=O)n3cccc(C)c3nc2n(C(C)C)c1=N | -4 | 4 | -5 | -19 | 81* | 48 | 38*
CCCCC(=O)N/N=C/c1ccc(-c2ccc([N+](=O)[O-])cc2)o1 | -8 | 1 | -6 | -19 | 102* | 30 | -15
CC1CC(C)CN(S(=O)(=O)c2ccc(C(=O)N3CCCC3)cc2)C1 (configuration not stated) | -3 | 0 | -1 | -7 | 23 | . | .
CCOc1ccc(NC(=O)CSc2cn[nH]n2)cc1 | -5 | -3 | . | -6 | 14 | . | .
O=C(CN1C(=O)S/C(=C/c2cccs2)C1=O)N1CCOCC1 | -10 | -1 | -2 | 1 | 86* | 51 | 29*
O=C(NNc1ccccc1[N+](=O)[O-])Nc1ccccc1 | -4 | 3 | -1 | -20 | 13 | . | .
O=C(N/N=C/c1ccc(O)cc1)c1cc[n+](Cc2ccccc2)cc1 | -11 | 1 | 1 | -13 | 90* | 39 | 45*
O=[N+]([O-])c1cccc(OCc2cn3cccnc3n2)c1 | -7 | -2 | -8 | -13 | 130* | 30 | 27*
O=C(CNC(=S)N(CCCN1CCOCC1)Cc1cccs1)NCCCN1CCOCC1 | -5 | 0 | -7 | -19 | 18 | . | .
Nc1c(-c2ccccc2)c(CN2CCOCC2)nn1-c1cccc([N+](=O)[O-])c1 | -12 | -2 | -14 | -23 | 85* | 32 | 29*
Cn1nnc(NC(=O)c2ccc([N+](=O)[O-])cc2Cl)n1 | 15 | -2 | -14 | 16 | 94* | 66* | 53*
Cc1ccccc1OCCOc1ccccc1C=C(C#N)C#N | 6 | . | 7 | 9 | 16 | . | .
O=Nc1c(-c2c(O)[nH]c3cc(Br)ccc23)[nH]c2ccccc12 | -20 | 12 | 0 | -14 | 98* | 79* | 26*
COc1cccc2oc3cc(C#Cc4ccccn4)ccc3c(=O)c12 | -35 | . | 8 | -26 | 79* | 64* | 13
CC1CCCC/C1=N\Nc1ccc(S(N)(=O)=O)cc1[N+](=O)[O-] (configuration not stated) | -6 | 5 | -4 | -5 | 116* | 26 | 26*
CCc1nnc(NC(=O)c2ccc(Cl)c(S(=O)(=O)N3CCc4ccccc43)c2)s1 | 13 | 6 | 10 | -1 | 60 | . | .
O=C(O)COc1ccccc1/C=C1\SC(=S)N(/N=C/c2ccccc2O)C1=O | 6 | 1 | -8 | -1 | 98* | 70* | 46*
CC(=O)N1C[C@H]2CON(C)[C@H]2C[C@H]1c1cccc(-c2cc(Cl)cc(Cl)c2)c1 | . | 1 | . | . | . | . | .
CC(C)/C=N/NC(=O)c1ccc(Cl)cc1 | -14 | 0 | -2 | -16 | 13 | . | .
CN(CC(=O)Nc1cccc(F)c1)C(=O)c1ccc(N2CCCCC2)c([N+](=O)[O-])c1 | 8 | 27 | . | -8 | 22 | . | .
COc1cccc(C(=O)NCCCNc2nc3cc(C)cc(C)c3cc2C#N)c1 | . | -1 | . | . | . | . | .
CCN(CC)c1ccc(C=Nc2ccc(N(C)C)cc2)c(O)c1 | -15 | 24 | 12 | -17 | 59 | . | .
Cc1c(NC(=O)/C(C#N)=C/c2ccccc2)c(=O)n(-c2ccccc2)n1C | 5 | -1 | -5 | -22 | 4 | . | .
COc1ccc(Nc2ccc(N3C(=O)CC(C)C3=O)cc2[N+](=O)[O-])cn1 (configuration not stated) | 12 | 2 | 0 | -13 | 78* | 41 | 39*
CCN(C(=O)COC(=O)C1CC1)c1c(N)n(Cc2ccccc2)c(=O)[nH]c1=O | 2 | 0 | . | -5 | -3 | . | .

Source: PubChem BioAssay (several laboratories)
